Only some compounds are listed: those with a hit (about 1.7% of all), similar ones and a draw of the others.
APJ antag – APJ receptor antagonism. CHO-K1 APJ beta-arrestin complementation, luminescence. inhibition, % at 20 µM. P35414. 0.32% of 330,000 active;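 active = inhibition above about 40% at 20 µM, limit read from the data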;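 note: cells challenged with 10 nM apelin-13 agonist together with compound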
PfGluPho inh – PfG6PD (Plasmodium falciparum) enzyme inhibition; PfGluPho enzyme, NADPH resazurin-diaphorase fluorescence; inhibition, % at 20 µM; 0.78% of 350,000 active; AID 504690;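 active = inhibition reaching at least a set limit at 20 µM in the primary screen, cut at about 59% in these data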
CXCR6 inh – blocks human CXCR6 beta-arrestin recruitment; inhibition, % at 20 µM; CHO-K1 PathHunter CXCR6 beta-arrestin, luminescence; 0.36% of 360,000 active; O00574; in the data active = inhibition above about 34%, passing the limit was not always enough;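 note: antagonist mode with CXCL16 agonist at 10 nM final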
Beta2AR agonist – human beta-2 adrenergic receptor agonism by FAP | P07550 | Am2.2-beta2AR cells, FAP receptor internalization, flow cytometry | response, % (test concentration not listed) | 0.43% of 340,000 active;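 active = response above a set limit, near 3 SD of response in nonfluorescent compounds, cut at about 42% in these data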
APJ agonist – APJ receptor agonism; P35414; CHO-K1 APJ PathHunter beta-arrestin, luminescence; 0% DMSO wells, 100% apelin; activation, % at 20 µM; 0.11% of 330,000 active;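 active = activation more than six SD over the plate average, tested at 20 µM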
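system = engineered CHO-K1 APJ arrestin reporter cells | input = 1000 cells per well | timing = overnight seeding, 90 min compound at 25 °C, 1 h detection | measured by = enzyme-fragment complementation luminescence | read-out = beta-arrestin recruitment to APJ as agonist activity, luminescent signal | control set = negative DMSO alone, positive Apelin-13 at 10 nM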
CCR6 antagonist – antagonists of human CCR6 receptor; P51684; CHO-K1 CCR6 PathHunter beta-arrestin, luminescence, CCL20-stimulated; inhibition, % at 20 µM; 0.49% of 340,000 active; AID 493098;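 active = compounds whose inhibition of the agonist-driven luminescence signal at 20 µM reaches about 50%, limit read from the data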;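 note: cells stimulated with CCL20 at 14 nM final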
Target sequence (P51684 whole entry, looked up): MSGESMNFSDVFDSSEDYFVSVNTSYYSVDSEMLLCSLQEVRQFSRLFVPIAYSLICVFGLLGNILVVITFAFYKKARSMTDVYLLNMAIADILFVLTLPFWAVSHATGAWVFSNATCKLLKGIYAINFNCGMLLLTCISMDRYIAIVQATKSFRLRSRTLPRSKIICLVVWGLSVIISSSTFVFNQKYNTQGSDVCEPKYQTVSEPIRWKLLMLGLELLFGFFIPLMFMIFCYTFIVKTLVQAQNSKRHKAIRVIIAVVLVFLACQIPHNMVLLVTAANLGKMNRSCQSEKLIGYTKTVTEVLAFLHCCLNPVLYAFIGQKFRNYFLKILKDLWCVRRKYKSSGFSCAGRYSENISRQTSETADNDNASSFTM
APJ antag conf – APJ receptor antagonism confirmation. shares compounds with APJ antag. APJ beta-arrestin recruitment, luminescence, antagonist mode. inhibition, % at 20 µM. 66% of 950 active. AID 2766; in the data active = inhibition above about 50%
A number is an active result; . = inactive; / = no result given.

SMILES | APJ antag | PfGluPho inh | CXCR6 inh | Beta2AR agonist | APJ agonist | CCR6 antagonist | APJ antag conf
O=C1C=C(N2CCOCC2)CO1 | 42 | . | . | . | . | . | .
CN(C)c1ccc(/C=C2\C(=N)N3C(=NC2=O)Sc2cc(S(C)(=O)=O)ccc23)cc1 | 53 | / | / | / | . | / | .
C=CCn1c(SCC)nc2sc3c(c2c1=O)CCc1ccccc1-3 | . | . | . | . | . | . | /
Cn1c(=O)c2c(nc(N3CCNCC3)n2Cc2cccc3ccccc23)n(C)c1=O | 57 | . | 47 | . | . | 62 | 99
CCOC(=O)CNC(=O)N(C)[C@H]1C[C@H]2c3[nH]c4ccccc4c3CCN2C(=O)[C@H]1[C@H](C)O | / | / | . | / | / | / | /
CC(C)CNc1ncnc2c1ncn2[C@H]1CN(CCN2CCOCC2)C[C@@H](CO)O1 | / | / | . | / | / | / | /
O=C(CSc1nnc(C2CCCCC2)o1)Nc1ccccc1Cl | . | . | . | . | . | . | /
C=CCNC(=O)/C(C#N)=C/c1c(N2CCCCCC2)nc2ccccn2c1=O | . | . | . | . | . | . | /
O=C(COC(=O)c1cnccn1)Nc1cccc(F)c1 | . | . | . | . | . | . | /
Cc1ccc(S(=O)(=O)N/N=C/c2ccc3nccnc3c2)cc1 | 58 | . | . | . | . | 56 | 88
O=C(NC1CCCCC1)N1CCN(c2ccccc2Cl)CC1 | . | . | . | . | . | . | /
CCOc1ccccc1/C=N/NC(=O)c1cccc(Cl)c1 | . | . | . | . | . | . | /
CN1CCc2c(sc3nc(SCC(N)=O)n(-c4ccccc4)c(=O)c23)C1 | . | . | . | . | . | . | /
c1ccc(Nc2ccccn2)cc1 | . | . | . | . | . | . | /
COc1ccc(C(=O)N/N=C/c2sc(N3CCOCC3)nc2-c2ccccc2)cc1OC | . | . | . | . | . | . | /
COc1ccc(/C=C/C(=O)NC(=S)Nc2cc([N+](=O)[O-])ccc2O)cc1OC | 42.4 | . | . | . | . | . | 59.9
C(=Cc1cccnc1)c1ccncc1 | / | . | . | . | / | . | /
CCOc1cc(/C=C2\CCC/C(=C\c3cc(Cl)c(O)c(OCC)c3)C2=O)cc(Cl)c1O | 58 | . | 60 | . | . | 51 | 111
COc1ccc(/C=C/C(=O)c2ccc3c(c2)OCO3)cc1OC | . | . | . | . | . | . | /
O=C(Nc1cccc(-c2nc3ncccc3o2)c1)c1sc2ccccc2c1Cl | . | . | . | . | . | . | /
C/C(Cn1cnc([N+](=O)[O-])n1)=N\NC(=O)c1ccccc1O | . | . | . | . | . | . | /
CCC1=NN(C(=O)c2ccc(Cl)cc2)C(O)(c2ccccc2)C1 (stereo unspecified) | 40.9 | . | . | . | . | . | .
Cc1nn(CCC(=O)NNC(=S)NCC(C)C)c(C)c1Br | 77.3 | . | . | . | . | 53.3 | 114.8
CCCNc1c(N)c(=O)oc2ccccc12 | 56.5 | . | . | . | . | . | .
CC(=O)Nc1ccc2c(c1)nc(CCN1CCN(c3ccccn3)CC1)n2C | . | . | . | . | . | . | /
SMILES | APJ antag | PfGluPho inh | CXCR6 inh | Beta2AR agonist | APJ agonist | CCR6 antagonist | APJ antag conf
CCCCCCCCCCCCCCCC(O)C(N)CO (stereo unspecified) | 41 | . | . | . | . | . | .
O=C(Nc1ccccc1N1CCCC1)c1ccccc1Cl | . | . | . | . | . | . | /
COC(=O)c1ccc(N2NC(=O)/C(=C/c3cc(OC)c(O)c(OC)c3)C2=O)cc1 | 45 | . | . | . | . | . | .
COc1cc(Cl)c(C)cc1NC(=O)c1ccccc1NC(=O)CN1CCOCC1 | . | . | . | . | . | . | /
COCCOC(=O)c1c(N)n(CCCN2CCOCC2)c2nc3ccccc3nc12 | . | . | . | . | . | . | /
CCNC(=O)C1(C)CCCN1C(=O)c1cc(C)on1 (stereo unspecified) | / | / | . | / | / | / | /
COc1cc(-c2ccc(NC(C)=O)c(OC)c2)ccc1NC(C)=O | . | . | . | . | . | . | /
Cc1ccc(C(=O)C(C)OC(=O)Cn2cnc3c2c(=O)n(C)c(=O)n3C)cc1 (stereo unspecified) | . | . | . | . | . | . | /
Cc1ccc(C(=O)COC(=O)c2ccncc2)cc1[N+](=O)[O-] | 46.0 | . | . | . | . | . | 69.9
CCNC(=O)C1(C)CCCN(C(=O)c2cc(-c3ccccc3)cs2)C1 (stereo unspecified) | / | / | . | / | / | / | /
C=CCNC(=O)/C(C#N)=C\c1cc(Cl)c(O)c(OCC)c1 | / | . | . | . | / | . | /
COc1ccc(-c2oc(=O)c3cc(OC)c(OC)cc3c2-c2ccc3c(c2)OCO3)cc1 | . | . | . | . | . | . | /
Oc1c(N=Nc2ccccn2)ccc2ccccc12 | 68 | . | . | . | . | 50 | 113
CC(=O)C1=C(c2cccc([N+](=O)[O-])c2)N(C(C)=O)n2c(C)nnc2S1 | 106.8 | . | . | . | . | 69.8 | 153.9
O=C1Nc2ccccc2C1=Nc1ccc2[nH]c3ccccc3c2c1 | / | . | . | . | / | . | /
COc1ccc(Nc2nc(Nc3ccc(OC)cc3)nc(-n3[nH]c(=O)c(C)c3C)n2)cc1 | 58 | . | . | . | . | . | .
CCCCCOC(=O)c1c(N)n(CCOC)c2nc3ccccc3nc12 | 43.5 | . | . | . | . | . | .
Oc1ccc(N=Nc2ccccc2-c2nn[nH]n2)c(O)c1 | . | . | . | . | . | . | /
CCOC(=O)c1c(NC(=O)c2ccccc2N(C)S(=O)(=O)c2ccccc2)sc2c1CCCC2 | . | . | . | . | . | . | /
CCOC(=O)Cn1c(COc2ccccc2OC)[n+](C)c2ccccc21 | . | . | . | . | . | . | /
COC(=O)c1[nH]c(=O)c2ccccc2c1O | 42.8 | . | . | . | . | 67.8 | .
Cc1nn(CCC(=O)NNC(=S)Nc2ccccc2)c(C)c1Br | 47.5 | . | . | . | . | . | 100.1
O=C(Nc1ccccc1N1CCN(C(=O)c2ccccc2)CC1)c1ccccc1Cl | 80.2 | . | . | . | . | . | .
CCN(c1ccccc1)S(=O)(=O)c1ccc(Cl)c(NC(=O)CN2C(=O)NC3(CCCC3)C2=O)c1 | 41 | . | . | . | . | . | 66
O=C(N/N=C/c1cc(Br)cc([N+](=O)[O-])c1O)c1ccc(NC(=O)c2ccc(F)cc2)cc1 | 49.3 | . | . | . | . | 69.4 | 86.0
CC(C)C(NC(=O)c1ccc(C(C)(C)C)cc1)C(=O)NCc1ccccn1 (stereo unspecified) | 41 | . | . | . | . | . | .
